# In ChEMBL document CHEMBL4689842, “EUbOPEN Chemogenomics Library wave 1” (2021):
# Experiments:
# [1] = test system: Fibroblast; assay: Incucyte cell viability with human fibroblast; type: toxicity, cell-based; conditions: 10 µM, compound concentration 10 uM; note: filed as whole numbers so only -1 and 0 and 1 occur
# [2] = test system: HEK-293T; assay: Multiplex assay against HEK293T; type: toxicity, cell-based; conditions: human;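 for Population Tubulin-Different-Phenotype (%): share of the cells with healthy nuclei that show this phenotype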
# How it was run: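 Cells were classed with CellPathfinder machine-learning gating, first as Hoechst high-intensity objects or normal cells, then (normal cells) as healthy, pyknosed or fragmented nuclei, and finally (pyknosed cells) as mitotic or apoptotic. Staining of live cells at seeding used Hoechst33342, BioTracker Green Microtubule Cytoskeleton Dye, MitoTracker Red and Annexin V Alexa Fluor 680, with imaging on a CQ1 microscope at 37°C and 5% CO2 after compound addition. Tubulin, mitochondrial-mass and membrane-permeability phenotypes are per cents of healthy-nucleus cells.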
# [3] = 12 h, 1 µM, compound concentration 1 uM, replicate 1
# [4] = 12 h, 1 µM, compound concentration 1 uM, replicate 2
# [5] = 12 h, 10 µM, compound concentration 10 uM, replicate 1
# [6] = 12 h, 10 µM, compound concentration 10 uM, replicate 2
# [7] = 24 h, 1 µM, compound concentration 1 uM, replicate 1
# [8] = 24 h, 1 µM, compound concentration 1 uM, replicate 2
# [9] = 24 h, 10 µM, compound concentration 10 uM, replicate 1
# [10] = 24 h, 10 µM, compound concentration 10 uM, replicate 2
# [11] = 48 h, 1 µM, compound concentration 1 uM, replicate 1
# [12] = 48 h, 1 µM, compound concentration 1 uM, replicate 2
# [13] = 48 h, 10 µM, compound concentration 10 uM, replicate 1
# [14] = 48 h, 10 µM, compound concentration 10 uM, replicate 2
smiles,measurement,setting,value
CC(C)[C@H](CO)Nc1nc(Nc2cccc(Cl)c2)c2ncn(C(C)C)c2n1 [PURVALANOLA],Growth Rate,"[1]; 0 h, replicate number 1, timepoint 0 hours",0
same,Growth Rate,"[1]; 6 h, replicate number 1, timepoint 6 hours",0
same,Growth Rate,"[1]; 12 h, replicate number 1, timepoint 12 hours",0
same,Growth Rate,"[1]; 18 h, replicate number 1, timepoint 18 hours",0
same,Growth Rate,"[1]; 24 h, replicate number 1, timepoint 24 hours",0
same,Population Apoptotic (%),[2]; [3],48%
same,Population Fragmented Nuclei (%),[2]; [3],8%
same,Population Healthy Nuclei (%),[2]; [3],37%
same,Population Hoechst High Intensity Objects (%),[2]; [3],13%
same,Population Membrane Permeable-Phenotype (%),[2]; [3],5%
same,Population Mitochondria Different-Phenotype (%),[2]; [3],85%
same,Population Mitotic Cells (%),[2]; [3],51%
same,Population Normal (%),[2]; [3],86%
same,Population Pyknosed Nuclei (%),[2]; [3],54%
same,Population Tubulin-Different-Phenotype (%),[2]; [3],53%
same,Total Cell Count,[2]; [3],256
same,Population Apoptotic (%),[2]; [4],19%
same,Population Fragmented Nuclei (%),[2]; [4],6%
same,Population Healthy Nuclei (%),[2]; [4],43%
same,Population Hoechst High Intensity Objects (%),[2]; [4],3%
same,Population Membrane Permeable-Phenotype (%),[2]; [4],7%
same,Population Mitochondria Different-Phenotype (%),[2]; [4],33%
same,Population Mitotic Cells (%),[2]; [4],80%
same,Population Normal (%),[2]; [4],96%
same,Population Pyknosed Nuclei (%),[2]; [4],50%
same,Population Tubulin-Different-Phenotype (%),[2]; [4],32%
same,Total Cell Count,[2]; [4],201
same,Population Apoptotic (%),[2]; [5],73%
same,Population Fragmented Nuclei (%),[2]; [5],7%
same,Population Healthy Nuclei (%),[2]; [5],27%
same,Population Hoechst High Intensity Objects (%),[2]; [5],12%
same,Population Membrane Permeable-Phenotype (%),[2]; [5],2%
same,Population Mitochondria Different-Phenotype (%),[2]; [5],97%
same,Population Mitotic Cells (%),[2]; [5],26%
same,Population Normal (%),[2]; [5],87%
same,Population Pyknosed Nuclei (%),[2]; [5],64%
same,Population Tubulin-Different-Phenotype (%),[2]; [5],98%
same,Total Cell Count,[2]; [5],324
same,Population Apoptotic (%),[2]; [6],53%
same,Population Fragmented Nuclei (%),[2]; [6],6%
same,Population Healthy Nuclei (%),[2]; [6],18%
same,Population Hoechst High Intensity Objects (%),[2]; [6],7%
same,Population Membrane Permeable-Phenotype (%),[2]; [6],5%
same,Population Mitochondria Different-Phenotype (%),[2]; [6],82%
same,Population Mitotic Cells (%),[2]; [6],46%
same,Population Normal (%),[2]; [6],92%
same,Population Pyknosed Nuclei (%),[2]; [6],75%
same,Population Tubulin-Different-Phenotype (%),[2]; [6],97%
same,Total Cell Count,[2]; [6],198
same,Population Apoptotic (%),[2]; [7],42%
same,Population Fragmented Nuclei (%),[2]; [7],14%
same,Population Healthy Nuclei (%),[2]; [7],36%
same,Population Hoechst High Intensity Objects (%),[2]; [7],11%
same,Population Membrane Permeable-Phenotype (%),[2]; [7],4%
same,Population Mitochondria Different-Phenotype (%),[2]; [7],75%
same,Population Mitotic Cells (%),[2]; [7],57%
same,Population Normal (%),[2]; [7],88%
same,Population Pyknosed Nuclei (%),[2]; [7],49%
same,Population Tubulin-Different-Phenotype (%),[2]; [7],53%
same,Total Cell Count,[2]; [7],295
same,Population Apoptotic (%),[2]; [8],14%
same,Population Fragmented Nuclei (%),[2]; [8],4%
same,Population Healthy Nuclei (%),[2]; [8],63%
same,Population Hoechst High Intensity Objects (%),[2]; [8],3%
same,Population Membrane Permeable-Phenotype (%),[2]; [8],3%
same,Population Mitochondria Different-Phenotype (%),[2]; [8],26%
same,Population Mitotic Cells (%),[2]; [8],85%
same,Population Normal (%),[2]; [8],96%
same,Population Pyknosed Nuclei (%),[2]; [8],31%
same,Population Tubulin-Different-Phenotype (%),[2]; [8],36%
same,Total Cell Count,[2]; [8],244
same,Population Apoptotic (%),[2]; [9],75%
same,Population Fragmented Nuclei (%),[2]; [9],6%
same,Population Healthy Nuclei (%),[2]; [9],31%
same,Population Hoechst High Intensity Objects (%),[2]; [9],12%
same,Population Membrane Permeable-Phenotype (%),[2]; [9],2%
same,Population Mitochondria Different-Phenotype (%),[2]; [9],98%
same,Population Mitotic Cells (%),[2]; [9],24%
same,Population Normal (%),[2]; [9],87%
same,Population Pyknosed Nuclei (%),[2]; [9],61%
same,Population Tubulin-Different-Phenotype (%),[2]; [9],96%
same,Total Cell Count,[2]; [9],375
same,Population Apoptotic (%),[2]; [10],69%
same,Population Fragmented Nuclei (%),[2]; [10],4%
same,Population Healthy Nuclei (%),[2]; [10],19%
same,Population Hoechst High Intensity Objects (%),[2]; [10],9%
same,Population Membrane Permeable-Phenotype (%),[2]; [10],5%
same,Population Mitochondria Different-Phenotype (%),[2]; [10],94%
same,Population Mitotic Cells (%),[2]; [10],30%
same,Population Normal (%),[2]; [10],90%
same,Population Pyknosed Nuclei (%),[2]; [10],75%
same,Population Tubulin-Different-Phenotype (%),[2]; [10],97%
same,Total Cell Count,[2]; [10],200
same,Population Apoptotic (%),[2]; [11],49%
same,Population Fragmented Nuclei (%),[2]; [11],18%
same,Population Healthy Nuclei (%),[2]; [11],42%
same,Population Hoechst High Intensity Objects (%),[2]; [11],13%
same,Population Membrane Permeable-Phenotype (%),[2]; [11],3%
same,Population Mitochondria Different-Phenotype (%),[2]; [11],46%
same,Population Mitotic Cells (%),[2]; [11],50%
same,Population Normal (%),[2]; [11],86%
same,Population Pyknosed Nuclei (%),[2]; [11],40%
same,Population Tubulin-Different-Phenotype (%),[2]; [11],38%
same,Total Cell Count,[2]; [11],347
same,Population Apoptotic (%),[2]; [12],13%
same,Population Fragmented Nuclei (%),[2]; [12],7%
same,Population Healthy Nuclei (%),[2]; [12],77%
same,Population Hoechst High Intensity Objects (%),[2]; [12],4%
same,Population Mitochondria Different-Phenotype (%),[2]; [12],12%
same,Population Mitotic Cells (%),[2]; [12],86%
same,Population Normal (%),[2]; [12],95%
same,Population Pyknosed Nuclei (%),[2]; [12],15%
same,Population Tubulin-Different-Phenotype (%),[2]; [12],26%
same,Total Cell Count,[2]; [12],414
same,Population Apoptotic (%),[2]; [13],85%
same,Population Fragmented Nuclei (%),[2]; [13],8%
same,Population Healthy Nuclei (%),[2]; [13],50%
same,Population Hoechst High Intensity Objects (%),[2]; [13],12%
same,Population Mitochondria Different-Phenotype (%),[2]; [13],99%
same,Population Mitotic Cells (%),[2]; [13],14%
same,Population Normal (%),[2]; [13],87%
same,Population Pyknosed Nuclei (%),[2]; [13],41%
same,Population Tubulin-Different-Phenotype (%),[2]; [13],99%
same,Total Cell Count,[2]; [13],366
same,Population Apoptotic (%),[2]; [14],89%
same,Population Fragmented Nuclei (%),[2]; [14],6%
same,Population Healthy Nuclei (%),[2]; [14],38%
same,Population Hoechst High Intensity Objects (%),[2]; [14],5%
same,Population Membrane Permeable-Phenotype (%),[2]; [14],2%
same,Population Mitochondria Different-Phenotype (%),[2]; [14],94%
same,Population Mitotic Cells (%),[2]; [14],10%
same,Population Normal (%),[2]; [14],94%
same,Population Pyknosed Nuclei (%),[2]; [14],55%
same,Population Tubulin-Different-Phenotype (%),[2]; [14],94%
same,Total Cell Count,[2]; [14],190
